Assay results as given in ChEMBL document CHEMBL3272198, “Preparation and in vitro antifungal activities of some quinolizidine derived hemiaminals and beta-tert-amino sulfides” (1976).
Calls of active or inactive are those of the source. The calls are words filed in the database; no cut-off is given here.

Experiments:
Format in all cases: functional
Blastomyces dermatitidis [1] = assay: Antifungal activity against Blastomyces dermatitidis Gilchrist & Stokes isolate 1099 at 60 ug/ml after 1 week (reference value: 14 mm)
Histoplasma capsulatum [2] = assay: Antifungal activity against Histoplasma capsulatum Darling isolate 1098 at 60 ug/ml after 2 weeks (reference value: 21 mm); conditions: Darling isolate 1098, 336 h, read-out: DIZ
Histoplasma capsulatum [3] = assay: Antifungal activity against Histoplasma capsulatum Darling isolate 1098 at 20 ug/ml after 2 weeks (reference value: 21 mm); conditions: Darling isolate 1098, 336 h, read-out: DIZ
Histoplasma capsulatum [4] = assay: Antifungal activity against Histoplasma capsulatum Darling isolate 1098 at 100 ug/ml after 1 week (reference value: 12 mm)
Histoplasma capsulatum [5] = assay: Antifungal activity against Histoplasma capsulatum Darling isolate 1106 at 80 ug/ml after 3 weeks (reference value: 31 mm); conditions: Darling isolate 1106, 504 h, read-out: DIZ
Histoplasma capsulatum [6] = assay: Antifungal activity against Histoplasma capsulatum Darling isolate 1098 at 40 ug/ml after 1 week (reference value: 12 mm); conditions: Darling isolate 1098, 168 h, read-out: DIZ
Blastomyces dermatitidis [7] = assay: Antifungal activity against Blastomyces dermatitidis Gilchrist & Stokes isolate 1099 at 80 ug/ml after 2 weeks (reference value: 27 mm)
Blastomyces dermatitidis [8] = assay: Antifungal activity against Blastomyces dermatitidis Gilchrist & Stokes isolate 1099 at 40 ug/ml after 2 weeks (reference value: 27 mm); conditions: Gilchrist & Stokes isolate 1099, 336 h, read-out: DIZ
Summary of the method: (§1)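 Mycelial phase grown on Sabouraud dextrose agar at 25°C. Agar pH was set to 6 before the test solution was added and was 5.0-5.5 after. Test solutions contained HOAc and Me2SO, and solvent and blank controls were included. Each quadrant was center-inoculated with a 2 × 2 mm piece of a 2-week-old mycelial culture. Colony diameter was measured weekly for 3 weeks and reported as total increments (mm). Duplicates were run.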

Blastomyces dermatitidis [9] = assay: Antifungal activity against Blastomyces dermatitidis Gilchrist & Stokes isolate 1099 at 60 ug/ml after 2 weeks (reference value: 27 mm); summary of the method: as §1
Blastomyces dermatitidis [10] = assay: Antifungal activity against Blastomyces dermatitidis Gilchrist & Stokes isolate 1099 at 80 ug/ml after 1 week (reference value: 14 mm)
Blastomyces dermatitidis [11] = assay: Antifungal activity against Blastomyces dermatitidis Gilchrist & Stokes isolate 1099 at 80 ug/ml after 3 weeks (reference value: 34 mm); conditions: Gilchrist & Stokes isolate 1099, 504 h, read-out: DIZ; summary of the method: as §1
Blastomyces dermatitidis [12] = assay: Antifungal activity against Blastomyces dermatitidis Gilchrist & Stokes isolate 1107 at 60 ug/ml after 2 weeks (reference value: 35 mm); conditions: Gilchrist & Stokes isolate 1107, 336 h, read-out: DIZ; summary of the method: as §1
Blastomyces dermatitidis [13] = assay: Antifungal activity against Blastomyces dermatitidis Gilchrist & Stokes isolate 1107 at 60 ug/ml after 3 weeks (reference value: 40 mm); conditions: Gilchrist & Stokes isolate 1107, 504 h, read-out: DIZ; summary of the method: as §1
Histoplasma capsulatum [14] = assay: Antifungal activity against Histoplasma capsulatum Darling isolate 1106 at 10 ug/ml after 1 week (reference value: 14 mm); conditions: Darling isolate 1106, 168 h, read-out: DIZ
Histoplasma capsulatum [15] = assay: Antifungal activity against Histoplasma capsulatum Darling isolate 1106 at 10 ug/ml after 3 weeks (reference value: 31 mm); conditions: Darling isolate 1106, 504 h, read-out: DIZ
Histoplasma capsulatum [16] = assay: Antifungal activity against Histoplasma capsulatum Darling isolate 1106 at 20 ug/ml after 1 week (reference value: 14 mm); conditions: Darling isolate 1106, 168 h, read-out: DIZ
Blastomyces dermatitidis [17] = assay: Antifungal activity against Blastomyces dermatitidis Gilchrist & Stokes isolate 1099 at 60 ug/ml after 3 weeks (reference value: 34 mm); conditions: Gilchrist & Stokes isolate 1099, 504 h, read-out: DIZ; summary of the method: as §1
Blastomyces dermatitidis [18] = assay: Antifungal activity against Blastomyces dermatitidis Gilchrist & Stokes isolate 1099 at 100 ug/ml after 1 week (reference value: 14 mm)
Histoplasma capsulatum [19] = assay: Antifungal activity against Histoplasma capsulatum Darling isolate 1098 at 100 ug/ml after 3 weeks (reference value: 28 mm); conditions: Darling isolate 1098, 504 h, read-out: DIZ
Histoplasma capsulatum [20] = assay: Antifungal activity against Histoplasma capsulatum Darling isolate 1106 at 80 ug/ml after 1 week (reference value: 14 mm); conditions: Darling isolate 1106, 168 h, read-out: DIZ
Blastomyces dermatitidis [21] = assay: Antifungal activity against Blastomyces dermatitidis Gilchrist & Stokes isolate 1107 at 60 ug/ml after 1 week (reference value: 20 mm)
Blastomyces dermatitidis [22] = assay: Antifungal activity against Blastomyces dermatitidis Gilchrist & Stokes isolate 1107 at 40 ug/ml after 3 weeks (reference value: 40 mm); conditions: Gilchrist & Stokes isolate 1107, 504 h, read-out: DIZ; summary of the method: as §1
Histoplasma capsulatum [23] = assay: Antifungal activity against Histoplasma capsulatum Darling isolate 1106 at 40 ug/ml after 2 weeks (reference value: 25 mm); conditions: Darling isolate 1106, 336 h, read-out: DIZ
Histoplasma capsulatum [24] = assay: Antifungal activity against Histoplasma capsulatum Darling isolate 1098 at 80 ug/ml after 2 weeks (reference value: 21 mm); conditions: Darling isolate 1098, 336 h, read-out: DIZ
Histoplasma capsulatum [25] = assay: Antifungal activity against Histoplasma capsulatum Darling isolate 1106 at 60 ug/ml after 2 weeks (reference value: 25 mm); conditions: Darling isolate 1106, 336 h, read-out: DIZ
Blastomyces dermatitidis [26] = assay: Antifungal activity against Blastomyces dermatitidis Gilchrist & Stokes isolate 1107 at 20 ug/ml after 1 week (reference value: 20 mm); summary of the method: as §1
Histoplasma capsulatum [27] = assay: Antifungal activity against Histoplasma capsulatum Darling isolate 1106 at 80 ug/ml after 2 weeks (reference value: 25 mm); conditions: Darling isolate 1106, 336 h, read-out: DIZ
Blastomyces dermatitidis [28] = assay: Antifungal activity against Blastomyces dermatitidis Gilchrist & Stokes isolate 1099 at 100 ug/ml after 3 weeks (reference value: 34 mm); conditions: Gilchrist & Stokes isolate 1099, 504 h, read-out: DIZ; summary of the method: as §1
Blastomyces dermatitidis [29] = assay: Antifungal activity against Blastomyces dermatitidis Gilchrist & Stokes isolate 1107 at 100 ug/ml after 3 weeks (reference value: 40 mm); conditions: Gilchrist & Stokes isolate 1107, 504 h, read-out: DIZ; summary of the method: as §1
Histoplasma capsulatum [30] = assay: Antifungal activity against Histoplasma capsulatum Darling isolate 1106 at 10 ug/ml after 2 weeks (reference value: 25 mm); conditions: Darling isolate 1106, 336 h, read-out: DIZ
Blastomyces dermatitidis [31] = assay: Antifungal activity against Blastomyces dermatitidis Gilchrist & Stokes isolate 1099 at 20 ug/ml after 1 week (reference value: 14 mm); summary of the method: as §1
Histoplasma capsulatum [32] = assay: Antifungal activity against Histoplasma capsulatum Darling isolate 1098 at 40 ug/ml after 2 weeks (reference value: 21 mm); conditions: Darling isolate 1098, 336 h, read-out: DIZ
Blastomyces dermatitidis [33] = assay: Antifungal activity against Blastomyces dermatitidis Gilchrist & Stokes isolate 1107 at 10 ug/ml after 1 week (reference value: 20 mm); summary of the method: as §1
Blastomyces dermatitidis [34] = assay: Antifungal activity against Blastomyces dermatitidis Gilchrist & Stokes isolate 1099 at 10 ug/ml after 2 weeks (reference value: 27 mm); conditions: Gilchrist & Stokes isolate 1099, 336 h, read-out: DIZ; summary of the method: as §1
Blastomyces dermatitidis [35] = assay: Antifungal activity against Blastomyces dermatitidis Gilchrist & Stokes isolate 1099 at 40 ug/ml after 3 weeks (reference value: 34 mm); conditions: Gilchrist & Stokes isolate 1099, 504 h, read-out: DIZ; summary of the method: as §1
Blastomyces dermatitidis [36] = assay: Antifungal activity against Blastomyces dermatitidis Gilchrist & Stokes isolate 1107 at 10 ug/ml after 3 weeks (reference value: 40 mm); conditions: Gilchrist & Stokes isolate 1107, 504 h, read-out: DIZ; summary of the method: as §1
Blastomyces dermatitidis [37] = assay: Antifungal activity against Blastomyces dermatitidis Gilchrist & Stokes isolate 1107 at 40 ug/ml after 1 week (reference value: 20 mm)
Histoplasma capsulatum [38] = assay: Antifungal activity against Histoplasma capsulatum Darling isolate 1098 at 10 ug/ml after 1 week (reference value: 12 mm); conditions: Darling isolate 1098, 168 h, read-out: DIZ
Blastomyces dermatitidis [39] = assay: Antifungal activity against Blastomyces dermatitidis Gilchrist & Stokes isolate 1099 at 10 ug/ml after 1 week (reference value: 14 mm); summary of the method: as §1

For `C[C@@H]1[C@H](O)[C@@H](C)/C=C/C=C/C=C/C=C/C=C/C=C/C=C/[C@H](O[C@@H]2O[C@H](C)[C@@H](O)[C@H](N)[C@@H]2O)C[C@@H]2O[C@](O)(C[C@@H](O)C[C@@H](O)[C@H](O)CC[C@@H](O)C[C@@H](O)CC(=O)O[C@H]1C)C[C@H](O)[C@H]2C(=O)O` [AMPHOTERICIN B], the Activity (Blastomyces dermatitidis [1]) was “Active”, the zone of inhibition at 60 µg/mL (Histoplasma capsulatum [2]) was 9 mm and the zone of inhibition at 20 µg/mL (Histoplasma capsulatum [3]) was 12 mm. The Activity (Histoplasma capsulatum [4]) was “inactive”, the zone of inhibition at 80 µg/mL (Histoplasma capsulatum [5]) was 12 mm and the zone of inhibition at 40 µg/mL (Histoplasma capsulatum [6]) was 5 mm. The Activity (Blastomyces dermatitidis [7]) was “Active”, the zone of inhibition at 40 µg/mL (Blastomyces dermatitidis [8]) was 2 mm and the Activity (Blastomyces dermatitidis [9]) was “Active”. For the same molecule, the Activity (Blastomyces dermatitidis [10]) was “Active”, the zone of inhibition at 80 µg/mL (Blastomyces dermatitidis [11]) was 2 mm and the zone of inhibition at 60 µg/mL (Blastomyces dermatitidis [12]) was 10 mm. It also gave a zone of inhibition at 60 µg/mL (Blastomyces dermatitidis [13]) of 14 mm, a zone of inhibition at 10 µg/mL (Histoplasma capsulatum [14]) of 7 mm and a zone of inhibition at 10 µg/mL (Histoplasma capsulatum [15]) of 17 mm. For the same molecule, the zone of inhibition at 20 µg/mL (Histoplasma capsulatum [16]) was 6 mm, the zone of inhibition at 60 µg/mL (Blastomyces dermatitidis [17]) was 4 mm and the Activity (Blastomyces dermatitidis [18]) was “Active”. For the same molecule, the zone of inhibition at 100 µg/mL (Histoplasma capsulatum [19]) was 14 mm, the zone of inhibition at 80 µg/mL (Histoplasma capsulatum [20]) was 5 mm and the Activity (Blastomyces dermatitidis [21]) was “inactive”. It also gave a zone of inhibition at 40 µg/mL (Blastomyces dermatitidis [22]) of 13 mm, a zone of inhibition at 40 µg/mL (Histoplasma capsulatum [23]) of 9 mm and a zone of inhibition at 80 µg/mL (Histoplasma capsulatum [24]) of 10 mm. The zone of inhibition at 60 µg/mL (Histoplasma capsulatum [25]) was 9 mm, the Activity (Blastomyces dermatitidis [26]) was “inactive” and the zone of inhibition at 80 µg/mL (Histoplasma capsulatum [27]) was 7 mm. It also gave a zone of inhibition at 100 µg/mL (Blastomyces dermatitidis [28]) of 2 mm, a zone of inhibition at 100 µg/mL (Blastomyces dermatitidis [29]) of 11 mm and a zone of inhibition at 10 µg/mL (Histoplasma capsulatum [30]) of 12 mm. The Activity (Blastomyces dermatitidis [31]) was “Active”, the zone of inhibition at 40 µg/mL (Histoplasma capsulatum [32]) was 11 mm and the Activity (Blastomyces dermatitidis [33]) was “inactive”. The zone of inhibition at 10 µg/mL (Blastomyces dermatitidis [34]) was 6 mm, the zone of inhibition at 40 µg/mL (Blastomyces dermatitidis [35]) was 4 mm and the zone of inhibition at 10 µg/mL (Blastomyces dermatitidis [36]) was 15 mm. For the same molecule, the Activity (Blastomyces dermatitidis [37]) was “inactive”, the zone of inhibition at 10 µg/mL (Histoplasma capsulatum [38]) was 8 mm and the Activity (Blastomyces dermatitidis [39]) was “Active”.
